Compound activity deposited in PubChem by several laboratories.
This is a sample that favours compounds with a hit; in the whole collection about 1.9% have one here.
Scp1 inh = Scp-1 phosphatase inhibitors, primary screen, biochemical, colorimetric, uHTS | 340,000 compounds, 0.88% hits | inhibition, % at 20 µM | Recombinant Scp1, phosphopeptide, malachite green phosphate absorbance;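 active = inhibition above about 50% at 20 µM, limit read from the data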;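 also: plate controls were DMSO wells with enzyme for no effect and wells lacking enzyme for full effect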
Target sequence (Q9GZU7 76-261 limits assumed): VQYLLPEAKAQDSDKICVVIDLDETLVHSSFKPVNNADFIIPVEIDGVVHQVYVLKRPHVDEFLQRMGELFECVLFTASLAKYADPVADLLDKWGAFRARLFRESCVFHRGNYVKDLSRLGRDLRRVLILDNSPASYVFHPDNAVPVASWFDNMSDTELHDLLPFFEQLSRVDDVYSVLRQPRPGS
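Assay system: SCP-1 catalytic fragment, aa 76-261 | Buffer or medium: Tris acetate buffer pH 5.5 with MgCl2 and Tween-20 | Compound: One concentration, 20 µM, with 1.0% DMSO | Also added: Phospho 17-mer peptide substrate | Signal: Absorbance at 630 nm | Incubation: 45 min enzyme reaction at room temperature | Measure: % inhibition of SCP-1 phosphate liberation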
PP5 inh = PP5 phosphatase inhibitors, primary screen, biochemical, fluorescence | Serine/threonine-protein phosphatase 5 (Homo sapiens), P53041 | purified PP5c, OMFP substrate fluorescence | inhibition, % at 6.7 µM | 320,000 compounds, 0.18% hits;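 active = inhibition above the campaign's mean inhibition across all tested compounds plus 3 SD, cut at about 9.5% in these data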;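 also: 0% = DMSO only and 100% = 100 µM cantharidin control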
STEP inh = STEP phosphatase inhibitors, primary screen, biochemical, fluorescence intensity, uHTS; Tyrosine-protein phosphatase non-receptor type 5 (Homo sapiens), P54829; recombinant STEP, OMFP fluorogenic substrate; inhibition, % at 20 µM; 360,000 compounds, 0.25% hits;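 active = inhibition at 20 µM, scaled per plate between control wells, above about 37%, limit read from the data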;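 also: 0% = DMSO with enzyme and substrate and 100% = substrate only without enzyme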
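Assay system: isolated STEP enzyme. Buffer or medium: pH 6.0 Bis-Tris with DTT and Tween 20. Also added: fluorogenic phosphatase substrate OMFP at 25 µM final. Dosing: 20 µM, 1% DMSO. Timing: 20 min reaction, room temperature, in the dark. Measured by: fluorescence intensity, excitation 480 nm, emission 540 nm. Evaluation: normalized % inhibition.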
LMPTP block = LMPTP phosphatase inhibitors, primary screen, biochemical, fluorescence intensity, uHTS | Low molecular weight phosphotyrosine protein phosphatase (Homo sapiens), P24666 | recombinant LMPTP-A, OMFP fluorogenic substrate | inhibition, % at 20 µM | 360,000 compounds, 0.22% hits | AID 651560, 2012;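 active = compounds that cut the enzyme signal by at least half of the control window in the single-dose screen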;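 also: plate controls were DMSO wells with enzyme plus substrate for no effect and substrate without enzyme for full effect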
Target sequence (P24666 whole entry, looked up): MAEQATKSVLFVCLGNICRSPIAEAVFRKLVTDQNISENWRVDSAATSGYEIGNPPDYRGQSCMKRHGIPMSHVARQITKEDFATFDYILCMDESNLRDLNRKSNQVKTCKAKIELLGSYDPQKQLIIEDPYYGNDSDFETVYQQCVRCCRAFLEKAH
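test system = LMPTP-A | amount = 0.625 nM LMPTP-A final | reagent = fluorogenic phosphatase substrate OMFP at 400 µM final | incubation = 50 min at room temperature | benchmarks = no-enzyme low control, uninhibited high control | medium = Bis-Tris pH 6.0, DTT, detergent | signal = fluorescence intensity of OMFP turnover product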
PP1 counter = PP1-alpha phosphatase inhibitors, primary screen, counter-screen for PP5 inhibitor project, biochemical, fluorescence, OMFP substrate, single point; Serine/threonine-protein phosphatase PP1-alpha catalytic subunit (Homo sapiens), P62136; purified PP1alpha; inhibition, % at 6.7 µM; 320,000 compounds, 0.9% hits; AID 2235, 2010;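 active = inhibition above the mean inhibition of all tested compounds plus 3 SD, computed separately for each screening campaign, cut at about 15% in these data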
Target sequence (P62136 whole entry, looked up): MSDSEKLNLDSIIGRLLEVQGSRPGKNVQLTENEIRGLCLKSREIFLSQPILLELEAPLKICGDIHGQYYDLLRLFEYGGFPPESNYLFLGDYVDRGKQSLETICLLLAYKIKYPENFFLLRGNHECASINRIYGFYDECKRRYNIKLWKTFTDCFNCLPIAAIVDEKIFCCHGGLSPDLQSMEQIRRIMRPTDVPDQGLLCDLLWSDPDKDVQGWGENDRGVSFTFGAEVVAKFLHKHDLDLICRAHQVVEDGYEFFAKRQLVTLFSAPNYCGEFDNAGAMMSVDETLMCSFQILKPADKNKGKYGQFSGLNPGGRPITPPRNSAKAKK
Scp1 confirm = Scp-1 phosphatase inhibitors, retest, confirmation, biochemical, colorimetric, single concentration. 2,500 compounds, 61% hits. inhibition, % at 20 µM. shares compounds with Scp1 inh. AID 540281, 2011. recombinant SCP-1 catalytic domain, phosphate release, malachite green absorbance;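 also: plate controls were DMSO with enzyme for no effect and buffer wells lacking enzyme for full effect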
Scp-1 MG ctr = colorimetric readout interference by compounds, confirmation, artefact control for Scp-1 inhibitor project, biochemical, single concentration. 2,500 tested, under 10 active. apparent inhibition (interference), % at 20 µM. AID 540313, 2011. Colorimetric interference counterscreen, malachite green absorbance 630 nm. shares compounds with Scp1 inh;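 also: compounds added after enzyme reaction finished so only phosphate colour detection is probed; plate controls were DMSO wells with completed Scp-1 reaction for no effect and substrate wells lacking enzyme for full effect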
Scp1 DSF = Scp-1 binding by thermal shift, confirmation, orthogonal assay for Scp-1 inhibitor project, biophysical, differential scanning fluorimetry; thermal shift relative to vanadate control, % at 40 µM; shares compounds with Scp1 inh; 1,500 compounds, 25% hits; Recombinant SCP1, Sypro Orange thermal shift Tm;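 active = substances whose mean melting-temperature shift, as a percentage of the reference inhibitor's shift, reaches about 5.3%, limit read from the data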;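 also: 0% = Tm of DMSO wells and 100% = Tm with sodium orthovanadate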
* marks the source's active call; other numbers are inactive results; · = no result given; ! = a repeat was not active.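 The calls were made as follows, unless noted: active = inhibition of at least 30% at 20 µM; inactive = the rest.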

SMILES	Scp1 inh	PP5 inh	STEP inh	LMPTP block	PP1 counter	Scp1 confirm	Scp-1 MG ctr	Scp1 DSF
Cn1nnnc1SCCNCc1ccccc1OCc1ccccc1	-5	1	0	-1	-1	·	·	·
COC(=O)c1ccc(/C=N/Nc2nc(-c3ccccc3)cs2)cc1	-8	0	2	2	-2	·	·	·
CC(=O)NNC(=O)CN1C(=O)/C(=C/c2ccccc2)SC1=S	-5	0	3	-1	-3	·	·	·
COc1cc(/C=N/NC(=O)NC23CC4CC(CC(C4)C2)C3)ccc1O	-15	2	-4	2	-2	·	·	·
O=C(O)C1Nc2c(C(F)(F)F)ccc(Cl)c2C2C=CCC12 (stereo not drawn)	2	-1	3	-1	1	·	·	·
C=CCn1c(SCCN2CCOCC2)nc2c1c(=O)[nH]c(=O)n2C	-4	-2	2	-2	-4	·	·	·
CC(C)[C@H]1COCCS(=O)(=O)N1Cc1ccccc1-c1cccc2c1oc1ccccc12	-9	·	-1	4	·	·	·	·
O=C(Cn1ccc2ccccc2c1=O)NCCC(=O)Nc1cccnc1	60*	2	4	0	-1	-8	-2	·
COc1ccc(C#Cc2c(-c3ccccc3)n(C)c3ccccc23)cc1	-3	·	-1	3	·	·	·	·
Cc1ccc(NC(=O)CSc2sc3c(O)cc(=O)[nH]c3c2C#N)c(F)c1	30	0	4	-1	5	·	·	·
CCC(=O)Nc1cccc(-c2nnc(SCC(=O)NCc3ccco3)n2C)c1	98*	0	0	-3	-2	6	-7	·
Cc1ccc(NC(=O)c2cn(-c3cccc(C)n3)cn2)cc1	67*	-1	0	-2	-1	-6	-13	·
N#Cc1c(/N=C/c2ccc(-c3ccccc3C(=O)O)o2)sc2c1CCCC2	57*	3	17	3	-3	43*	-21	8.0*
CCCN(C(=O)c1cc2c(s1)CCC2)c1c(N)n(Cc2ccccc2)c(=O)[nH]c1=O	53*	-2	-1	12	5	46*	-17	-3
Fc1ccccc1COc1ccc(-c2nnn(Cc3ccccc3F)n2)cc1	-18	4	-1	3	2	·	·	·
CCOC(=O)C1=C(O)/C(=C\c2ccc(CNC(=O)C(=O)Nc3ccccc3)o2)N=C1C	97*	2	8	37	9	62*	-13	6.2*
O=C(NC(=O)c1ccccc1O)c1ccc(C(F)(F)F)cc1	83*	2	26	6	-10	68*	-12	0
O=C(COC(=O)c1ccc(S(=O)(=O)N2CCCCC2)cc1)NCc1ccco1	54*	0	3	-1	1	73*	-6	3
COC(=O)Cn1c(=NC(=O)c2nc3ccccc3s2)sc2cc(S(N)(=O)=O)ccc21	64*	-1	0	28	1	52*	-15	0
N#Cc1c(/N=C/c2ccc(-c3ccc(C(=O)O)c(Cl)c3)o2)sc2c1CCCC2	17	0	7	0	1	·	·	·
COc1cc(CN2CCN(C(=O)CC(C)C)CC2)cc(OC)c1OC	-8	0	2	-2	-2	·	·	·
O=C(CCCN1C(=O)c2ccccc2C1=O)Nc1ccccc1	-4	1	-3	-1	3	·	·	·
COc1ccc(C2N(c3cc(C)on3)C(=O)C3CCCN32)cc1OC (stereo not drawn)	-2	-1	0	-1	1	·	·	·
CSc1nc(N)nc(SCC(=O)c2ccc(C)cc2)c1C#N	-10	-1	-9	-1	-1	·	·	·
C[n+]1ccccc1/C=N/O	52*!	6	1	-3	-12	4	-15	·
SMILES	Scp1 inh	PP5 inh	STEP inh	LMPTP block	PP1 counter	Scp1 confirm	Scp-1 MG ctr	Scp1 DSF
Cn1cnnc1SCC(=O)Nc1sc2c(c1C(N)=O)CCC2	65*	1	6	45	10	73*	-7	13*
O=C(Cc1ccc(S(=O)(=O)N2CCOCC2)s1)NC1CCCCC1	61*	0	8	6	-5	70*	-7	7.9*
CC(c1ccccc1)C1OCC(C[N+]2(C)CCCCC2)O1 (stereo not drawn)	93*	-2	-4	1	-4	83*	-13	-5
Cc1nc2[nH]c(=S)[nH]c(=O)c2nc1C	5	·	-2	-2	·	·	·	·
Oc1ccc2ccccc2c1-c1sc(Nc2ccccc2)n[n+]1-c1ccc(F)cc1	0	2	-8	2	3	·	·	·
Cc1ccsc1/C=C/C1=Cc2c(sc(NC(=O)CSc3n[nH]c(N)n3)c2C#N)C(C)(C)C1	58*	3	12	10	17*	25	-14	·
Cc1ccc(CN2C(=O)N/C(=C/c3ccc(-c4ccc(C(=O)O)cc4)o3)C2=O)cc1	59*	-1	7	4	-5	48*	-11	4
NS(=O)(=O)c1ccc(CCNC(=O)c2ccc(Cl)s2)cc1	-5	1	-1	0	-4	·	·	·
CN(C(=O)c1ccc2nc(N)sc2c1)c1ccccc1	-3	2	-3	-2	2	·	·	·
Cc1cccc(CN(CC(=O)N/N=C/c2ccco2)S(=O)(=O)c2ccc(Cl)cc2)c1	58*	5	3	2	2	48*	-16	4
O=C(CNC(=O)Cc1ccc(Cl)cc1)NCC(=O)N1CCCCC1	65*	-1	-1	1	-4	-10	-14	·
O=C(NCCN1CCNC1=O)C1CCC(=O)N(Cc2cccc(C(F)(F)F)c2)C1 (stereo not drawn)	-1	4	-2	-2	-5	-19	-16	·
CCCCc1c(CCC)c(=N)c2ccccc2n1C	91*	0	-1	10	0	7	-10	·
COc1ccc(-c2nn(-c3ccccc3)cc2C2CC(c3cccs3)=NN2C(=O)CCC(=O)O)cc1 (stereo not drawn)	-16	-1	4	-1	0	·	·	·
Nc1nc2c(-c3ccc(Br)cc3)nnn2c2ccccc12	-7	0	-1	2	1	·	·	·
O=C(CSc1ccsc1[N+](=O)[O-])NCc1ccco1	57*	2	5	4	1	61*	-16	5
